Source: ChEMBL document CHEMBL1142454, “Synthesis and evaluation of novel 4-amino-4,6-androstadiene-3,17-dione: an analog of formestane” (2008)

Tests used:
Assay type in all cases: functional
Set-up in all cases: scale not given: the % may be the effect or the level left
[1] = system: MDA-MB-231; test: Antitumor activity against human MDA-MB-231/ATCC cells assessed as reduction of cell growth at 10 uM after 48 hrs by SRB assay
Procedure, shortened: (§1)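 NCI 60-cell-line primary screen, single dose 10^-5 M (final). Cells grown in RPMI 1640 with 5% FBS and 2 mM L-glutamine, seeded at 5000–40,000 cells/well and preincubated 24 h at 37 °C, 5% CO2. Compound is dissolved in DMSO, diluted in medium with gentamicin, and exposed 48 h. Cells are fixed with 10% TCA (final) and stained with 0.4% SRB; absorbance is read at 515 nm. Readout is growth percentage.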

[2] = system: A549; test: Antitumor activity against human A549/ATCC cells assessed as reduction of cell growth at 10 uM after 48 hrs by SRB assay; procedure, shortened: as §1
[3] = system: SW-620; test: Antitumor activity against human SW620 cells assessed as reduction of cell growth at 10 uM after 48 hrs by SRB assay
Procedure, shortened: (§2)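 NCI-60 one-dose primary screen at 10^-5 M final. Cells grown in RPMI 1640 with 5% FBS and 2 mM L-glutamine, plated at 5000–40,000 cells/well and preincubated 24 h at 37 °C, 5% CO2. Drug stocks in DMSO, diluted in medium with gentamicin. Exposure 48 h, then fixed in situ with TCA (10% final) for 60 min at 4 °C. Stained with 0.4% SRB in 1% acetic acid, bound dye solubilized in 10 mM trizma base, absorbance read at 515 nm. Reported as mean growth percent; negative values indicate cell kill.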

[4] = system: NCI-H23; test: Antitumor activity against human NCI-H23 cells assessed as reduction of cell growth at 10 uM after 48 hrs by SRB assay; procedure, shortened: as §1
[5] = system: UACC-62; test: Antitumor activity against human UACC-62 cells assessed as reduction of cell growth at 10 uM after 48 hrs by SRB assay; procedure, shortened: as §2
[6] = system: NCI-H522; test: Antitumor activity against human NCI-H522 cells assessed as reduction of cell growth at 10 uM after 48 hrs by SRB assay; procedure, shortened: as §1
[7] = system: SNB-19; test: Antitumor activity against human SNB-19 cells assessed as reduction of cell growth at 10 uM after 48 hrs by SRB assay; procedure, shortened: as §1
[8] = system: SK-MEL-2; test: Antitumor activity against human SK-MEL-2 cells assessed as reduction of cell growth at 10 uM after 48 hrs by SRB assay; procedure, shortened: as §1
[9] = system: MCF7; test: Antitumor activity against human […] MCF7 cells assessed as reduction of cell growth at 10 uM after 48 hrs by SRB assay; procedure, shortened: as §2
[10] = system: UACC-257; test: Antitumor activity against human UACC-257 cells assessed as reduction of cell growth at 10 uM after 48 hrs by SRB assay; procedure, shortened: as §2
[11] = system: KM12; test: Antitumor activity against human KM12 cells assessed as reduction of cell growth at 10 uM after 48 hrs by SRB assay; procedure, shortened: as §1
[12] = system: SN12C; test: Antitumor activity against human SN12C cells assessed as reduction of cell growth at 10 uM after 48 hrs by SRB assay; procedure, shortened: as §1
[13] = system: HOP-62; test: Antitumor activity against human HOP-62 cells assessed as reduction of cell growth at 10 uM after 48 hrs by SRB assay; procedure, shortened: as §1
[14] = system: NCI-H226; test: Antitumor activity against human NCI-H226 cells assessed as reduction of cell growth at 10 uM after 48 hrs by SRB assay; procedure, shortened: as §1
[15] = system: SNB-75; test: Antitumor activity against human SNB75 cells assessed as reduction of cell growth at 10 uM after 48 hrs by SRB assay; procedure, shortened: as §1
[16] = system: OVCAR-5; test: Antitumor activity against human OVCAR5 cells assessed as reduction of cell growth at 10 uM after 48 hrs by SRB assay; procedure, shortened: as §1
[17] = system: UO-31; test: Antitumor activity against human UO-31 cells assessed as reduction of cell growth at 10 uM after 48 hrs by SRB assay; procedure, shortened: as §2
[18] = system: MOLT-4; test: Antitumor activity against human MOLT-4 cells assessed as reduction of cell growth at 10 uM after 48 hrs by SRB assay; procedure, shortened: as §1
[19] = system: U-251; test: Antitumor activity against human U251 cells assessed as reduction of cell growth at 10 uM after 48 hrs by SRB assay; procedure, shortened: as §2
[20] = system: SK-MEL-28; test: Antitumor activity against human SK-MEL-28 cells assessed as reduction of cell growth at 10 uM after 48 hrs by SRB assay; procedure, shortened: as §1
[21] = system: RPMI-8226; test: Antitumor activity against human RPMI 8226 cells assessed as reduction of cell growth at 10 uM after 48 hrs by SRB assay; procedure, shortened: as §1

## C[C@]12CC[C@H]3[C@@H](CCC4=CC(=O)CC[C@@]43CF)[C@@H]1CCC2=O
[1]
  Activity: 117.71%
[2]
  Activity: 99.26%
[3]
  Activity: 125.89%
[4]
  Activity: 106.48%
[5]
  Activity: 114.6%
[6]
  Activity: 87.35%
[7]
  Activity: 109.3%
[8]
  Activity: 97.19%
[9]
  Activity: 107.98%
[10]
  Activity: 97.04%
[11]
  Activity: 117.01%
[12]
  Activity: 113.5%
[13]
  Activity: 123.96%
[14]
  Activity: 111.29%
[15]
  Activity: 90.07%
[16]
  Activity: 118.37%
[17]
  Activity: 87.76%
[18]
  Activity: 106.1%
[19]
  Activity: 111.4%
[20]
  Activity: 116.5%

## CCOC1=C2CC[C@@H]3[C@H](CC[C@]4(C)C(=O)CC[C@@H]34)[C@@]2(C)CCC1=O
[1]
  Activity: 106.73%
[2]
  Activity: 97.79%
[3]
  Activity: 120.57%
[4]
  Activity: 101.11%
[5]
  Activity: 90.78%
[6]
  Activity: 91%
[7]
  Activity: 112.3%
[8]
  Activity: 94.48%
[9]
  Activity: 97.45%
[10]
  Activity: 117.1%
[11]
  Activity: 123.89%
[12]
  Activity: 110.6%
[13]
  Activity: 103.52%
[14]
  Activity: 98.58%
[15]
  Activity: 79.71%
[16]
  Activity: 101.66%
[17]
  Activity: 85.82%
[18]
  Activity: 98.59%
[20]
  Activity: 135.2%

## C[C@]12CCC(=O)C(N)=C1C=C[C@@H]1[C@@H]2CC[C@]2(C)C(=O)CC[C@@H]12.Cl
[1]
  Activity: 100.87%
[2]
  Activity: 103.34%
[3]
  Activity: 15.36%
[4]
  Activity: 74.07%
[5]
  Activity: 81.02%
[6]
  Activity: 76.59%
[7]
  Activity: 102.8%
[8]
  Activity: 74.41%
[21]
  Activity: -18.11%
[9]
  Activity: 68.71%
[10]
  Activity: 86.69%
[11]
  Activity: 39.52%
[12]
  Activity: 88.53%
[13]
  Activity: 111.88%
[14]
  Activity: 96.3%
[15]
  Activity: 94.19%
[16]
  Activity: 107.69%
[17]
  Activity: 64.59%
[18]
  Activity: 57.2%
[19]
  Activity: 54.19%
[20]
  Activity: 103.4%

## C[C@]12CCC(=O)C(Oc3ccccc3)=C1CC[C@@H]1[C@@H]2CC[C@]2(C)C(=O)CC[C@@H]12
[1]
  Activity: 109.86%
[2]
  Activity: 100.25%
[3]
  Activity: 120.45%
[4]
  Activity: 97.57%
[5]
  Activity: 87.46%
[6]
  Activity: 87.31%
[7]
  Activity: 114.92%
[8]
  Activity: 82.37%
[21]
  Activity: 87.07%
[9]
  Activity: 90.34%
[10]
  Activity: 108.45%
[11]
  Activity: 115.72%
[12]
  Activity: 90.07%
[13]
  Activity: 106.47%
[14]
  Activity: 96.55%
[15]
  Activity: 91.11%
[16]
  Activity: 97.47%
[17]
  Activity: 76.98%
[18]
  Activity: 105.63%
[19]
  Activity: 91.35%
[20]
  Activity: 119.81%
